34 compounds from ChEMBL document CHEMBL1949495, “Synthesis and cytotoxicity evaluation of biaryl-based chalcones and their potential in TNFα-induced nuclear factor-κB activation inhibition” (Eur J Med Chem, 2012) can be followed below.

Molecules are shown by their SMILES.

What all share (type): functional, cell-based
One assay relates to SW480. In words: Cytotoxicity against human SW480 cells assessed as total cell protein after 48 hrs by SRB assay. Particulars: SW480, 48 h. The gist of the method: (§1)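 Cells kept in RPMI-1640 with 2 mM glutamine, 10% FBS, penicillin/streptomycin, 37 °C, 5% CO2. Seeded 5000 cells/well, grown 24 h, then serial dilutions from 10 mM DMSO stocks added in medium (final DMSO 0.5%), triplicate, 48 h. TCA fixation at 4 °C for 1 h, 0.4% SRB stain, dye solubilized in 10 mM Tris pH 10.4, OD 515 nm. IC50 by nonlinear regression of % control viability vs log concentration; experiments repeated at least twice.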

Assay [1] can be described thus: Cytotoxicity against human CNE2 cells assessed as total cell protein after 48 hrs by SRB assay. The note with it: CNE-2, 48 h. The essentials: as §1
For orientation: In SRB staining, fixed cells bind dye roughly in proportion to their protein.

The test system of the next assay is MCF7. In words: Cytotoxicity against human MCF7 cells assessed as total cell protein after 48 hrs by SRB assay. The note with it: MCF7, 48 h. The gist of the method: as §1
For a further assay, the system named is HepG2. In words: Cytotoxicity against human HepG2 cells assessed as total cell protein after 48 hrs by SRB assay. Particulars: HepG2, 48 h. The essentials:
as §1

A further assay has as its system A549. In words: Cytotoxicity against human A549 cells assessed as total cell protein after 48 hrs by SRB assay. Particulars: A549, 48 h. The essentials: as §1

Usually IC50 stands for the concentration at which inhibition is half-maximal. On to `COc1cc(/C=C/C(=O)c2cccc(-c3cccc(F)c3)c2)ccc1O`, for which the IC50 with SW480 was determined as 6.74 µM; in assay [1], 5.69 µM; with MCF7 it was 14.2 µM; with HepG2 it was 6.83 µM; in the assay on A549, 9.9 µM.
As for `O=C(/C=C/c1ccc(Cl)cc1)c1cccc(-c2cccc(F)c2)c1`, the concentration for half-maximal inhibition (IC50) in the assay with SW480 was determined as 16.9 µM; in assay [1] it was 9.06 µM; in the assay on MCF7, 18.2 µM; in the assay on HepG2, 10.4 µM; in the assay with A549 it was 15.4 µM.
The matching figures for `O=C(/C=C/c1cccc(Br)c1)c1cccc(-c2cccc(F)c2)c1`: 8.61 µM, 6.55 µM, 12.7 µM, 6.98 µM and 9.12 µM.
For the compound `COc1ccccc1/C=C/C(=O)c1cccc(-c2cccc(F)c2)c1`, the concentration for half-maximal inhibition (IC50) with SW480 is 16.6 µM; in assay [1], 10.4 µM; in the assay with MCF7, 18.9 µM; with HepG2, 15.4 µM; in the assay with A549, 15.5 µM.
In the case of `COc1ccc(/C=C/C(=O)c2cccc(-c3cccc(F)c3)c2)cc1`, the IC50 stood at 4.51 µM in the assay on SW480; 0.74 µM in assay [1]; 3.08 µM in the assay with MCF7; 1.72 µM in the assay with HepG2; 2.44 µM with A549.
As to `COc1ccc(/C=C/C(=O)c2cccc(-c3cccc(F)c3)c2)cc1OC`, the IC50 in the assay on SW480 was 2.97 µM; in assay [1] it was 0.77 µM; with MCF7 it was 4.62 µM; in the assay with HepG2, 1.17 µM; in the assay on A549, 1.94 µM.
Consider `COc1cccc(/C=C/C(=O)c2cccc(-c3cccc(F)c3)c2)c1OC`, for which the IC50 is 13.5 µM in the assay with SW480; 10 µM in assay [1]; 11.7 µM in the assay with MCF7; 9.2 µM in the assay on HepG2; 8.9 µM in the assay with A549.
For `O=C(/C=C/c1ccccc1Br)c1cccc(-c2cccc(F)c2)c1`, in that order: 14.8 µM, 8.91 µM, 20 µM, 12.8 µM and 12.4 µM.
Take `O=C(/C=C/c1ccc(Br)cc1)c1cccc(-c2cccc(F)c2)c1`: the IC50 is 18.2 µM with SW480; 10.5 µM in assay [1]; 18.3 µM in the assay on MCF7; 9.92 µM in the assay with HepG2; 19.8 µM in the assay with A549.
The matching figures for `O=C(/C=C/c1cccc(-c2ccc(F)cc2)c1)c1ccc(F)cc1`: 13.5 µM, 7.39 µM, 14.1 µM, 12.3 µM and 12.2 µM.
The matching figures for `O=C(/C=C/c1cccc(-c2ccc(F)cc2)c1)c1ccc(O)cc1`: 12 µM, 5.51 µM, 10.8 µM, 5.12 µM and 8.36 µM.
The matching figures for `COc1ccc(/C=C/C(=O)c2ccc(N)c(-c3ccc(F)cc3)c2)cc1`: 7.23 µM, 1.6 µM, 7.58 µM, 3.75 µM and 4.31 µM.
In the case of `COc1ccc(/C=C/C(=O)c2ccc(NC(C)=O)c(-c3ccc(F)cc3)c2)cc1OC`, the 50% inhibitory concentration (IC50) in the assay with SW480 came to 5.35 µM; in assay [1] it was 2.74 µM; in the assay on MCF7 it was 15 µM; in the assay on HepG2, 5.63 µM; with A549 it was 7.38 µM.
The matching figures for `COc1ccc(/C=C/C(=O)c2ccc(N)c(-c3ccc(F)cc3)c2)cc1OC`: 6.64 µM, 3.51 µM, 15 µM, 3.78 µM and 8.63 µM.
The matching figures for `COc1ccc(/C=C/C(=O)c2ccc(N)c(-c3ccc(F)cc3)c2)c(OC)c1`: 12.4 µM, 6.29 µM, 10.8 µM, 7.74 µM and 14.4 µM.
For `COc1ccc(OC)c(/C=C/C(=O)c2ccc(N)c(-c3ccc(F)cc3)c2)c1`, in that order: 7.83 µM, 6.71 µM, 8.92 µM, 4.01 µM and 7.04 µM.
Regarding `COc1cccc(/C=C/C(=O)c2ccc(N)c(-c3ccc(F)cc3)c2)c1OC`, the IC50 was 12.5 µM with SW480; 11.3 µM in assay [1]; 13.3 µM in the assay with MCF7; 7.37 µM with HepG2; 13.3 µM in the assay on A549.
On to `COc1cc(/C=C/C(=O)c2ccc(N)c(-c3ccc(F)cc3)c2)ccc1O`, for which the IC50 in the assay on SW480 turned out to be 8.35 µM; in assay [1] it was 5.75 µM; in the assay with MCF7, 10.5 µM; in the assay with HepG2, 4.3 µM; with A549, 12.2 µM.
With `COc1cc(/C=C/C(=O)c2ccc(N)c(-c3ccc(F)cc3)c2)cc(OC)c1OC`, the IC50 turned out to be 6.12 µM in the assay on SW480; 4.6 µM in assay [1]; 9.03 µM in the assay with MCF7; 4.21 µM in the assay with HepG2; 6.07 µM in the assay with A549.
On to `Nc1ccc(C(=O)/C=C/c2ccc(O)c(F)c2)cc1-c1ccc(F)cc1`, for which the half-inhibitory concentration (IC50) with SW480 worked out at 31.7 µM; in assay [1] it was 18.1 µM; in the assay on MCF7, 18.3 µM; in the assay with HepG2, 11.7 µM; with A549, 24.5 µM.
As to `COc1cc(/C=C/C(=O)c2ccc(N)c(-c3ccc(F)cc3)c2)cc(Br)c1O`, the IC50 with SW480 is 22.9 µM; in assay [1] it was 25.5 µM; in the assay on MCF7, 40.5 µM; in the assay with HepG2, 4.73 µM; in the assay with A549, more than 50 µM.
With `COc1ccc(/C=C/C(=O)c2ccc(N)c(-c3ccc(F)cc3)c2)cc1O`, the IC50 in the assay with A549 came out at 0.94 µM.
For the compound `COc1ccc(-c2cc(C(=O)/C=C/c3ccc(F)cc3)ccc2N)cc1OC`, the IC50 in the assay on SW480 came to 14.7 µM; in assay [1], 7.93 µM; in the assay with MCF7, 19.4 µM; in the assay with HepG2, 8.96 µM; in the assay on A549, 18 µM.
The matching figures for `COc1ccc(/C=C/C(=O)c2ccc(N)c(-c3ccc(OC)c(OC)c3)c2)c(OC)c1`: 9.3 µM, 8.34 µM, 6.49 µM, 2.13 µM and 2.21 µM.
The matching figures for `COc1ccc(OC)c(/C=C/C(=O)c2ccc(N)c(-c3ccc(OC)c(OC)c3)c2)c1`: 6.49 µM, 6.59 µM, 6.33 µM, 2.1 µM and 6.2 µM.
The matching figures for `COc1ccc(-c2cc(C(=O)/C=C/c3cccc(OC)c3OC)ccc2N)cc1OC`: 8.33 µM, 6.6 µM, 10.2 µM, 5.36 µM and 6.54 µM.
As for `COc1ccc(-c2cc(C(=O)/C=C/c3cc(OC)c(OC)c(OC)c3)ccc2N)cc1OC`, the concentration for half-maximal inhibition (IC50) was determined as 5.63 µM with SW480; 4.33 µM in assay [1]; 6.58 µM with MCF7; 2.68 µM in the assay with HepG2; 4.62 µM in the assay on A549.
For the compound `COc1ccc(/C=C/C(=O)c2cccc(Br)c2)cc1`, in the assay with A549, the IC50 came to 34.2 µM.
On the same count and under the same terms, to `COc1ccc(/C=C/C(=O)c2cccc(Br)c2)cc1OC` belongs 9.43 µM; to `COc1ccc(/C=C/C(=O)c2cccc(Br)c2)cc1O`, 5.88 µM.
Consider `COc1ccc(/C=C/C(=O)c2cccc(-c3ccc(F)cc3)c2)cc1`, for which the IC50 is 8.35 µM with SW480; 5.55 µM in assay [1]; 16.4 µM in the assay on MCF7; 5.65 µM with HepG2; 11.2 µM in the assay on A549.
The matching figures for `COc1ccc(/C=C/C(=O)c2cccc(-c3ccc(F)cc3)c2)cc1OC`: 6.49 µM, 5.55 µM, 11.6 µM, 5.37 µM and 11.8 µM.
For the compound `COc1ccc(/C=C/C(=O)c2cccc(-c3cccc(F)c3)c2)cc1O`, the concentration for half-maximal inhibition (IC50) in the assay with A549 was 0.5 µM.
With `COc1ccc(/C=C/C(=O)c2cccc(-c3ccc(F)nc3)c2)cc1O`, the IC50 in the assay on A549 was found to be 2.06 µM.
